These results are taken from ChEMBL document CHEMBL4396871, “Leveraging a Low-Affinity Diazaspiro Orthosteric Fragment to Reduce Dopamine D3 Receptor (D3R) Ligand Promiscuity across Highly Conserved Aminergic G-Protein-Coupled Receptors (GPCRs)” (J Med Chem, 2019).

Data set [1] concerns the target D(4) dopamine receptor (Homo sapiens) (UniProt P21917). The experiment in a line: Displacement of [3H]N-methylspiperone from recombinant human D4 receptor stably expressed in HEK cell membranes at 10 uM measured after 90 mins by microbeta scintillation counting method relative to control. For orientation: Loss of bound radioactivity is the signal in a displacement assay; it reports binding, not function.

Data set [2] has as its target D(1B) dopamine receptor (Homo sapiens, UniProt P21918). The experiment in a line: Displacement of [3H]-SCH23390 from recombinant human D5 receptor transiently expressed in HEK cell membranes at 10 uM measured after 90 mins by microbeta scintillation counting method relative to control. Summed up:
(§1)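 Primary screen at 10 μM compound, expressed as % receptor inhibition, from at least three experiments.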

The target in data set [3] is 5-hydroxytryptamine receptor 1B (Homo sapiens, UniProt P28222). The experiment in a line: Displacement of [3H]-5-CT from recombinant human 5HT1B receptor stably expressed in HEK cell membranes at 10 uM measured after 90 mins by microbeta scintillation counting method relative to control. A digest of the protocol:
as §1

The target of data set [4] is T1, 5-hydroxytryptamine receptor 7 (Homo sapiens, UniProt P34969). The data set is described as follows: Displacement of [3H]-LSD from recombinant human 5HT7A receptor stably expressed in HEK cell membranes at 10 uM measured after 90 mins by microbeta scintillation counting method relative to control. A digest of the protocol:
as §1

For data set [5], the target named is Alpha-2B adrenergic receptor (Homo sapiens, UniProt P18089). The experiment in a line: Displacement of [3H]-rauwolscine from recombinant human alpha2B adrenergic receptor transiently expressed in HEKT cells at 10 uM measured after 90 mins by microbeta scintillation counting method relative to control. It counts as cell-based. The following applies: probe [3H]-rauwolscine.

For data set [6], the target named is Neuronal acetylcholine receptor; alpha3/beta4 (Homo sapiens, UniProt P30926+P32297). The experiment in a line: Displacement of [3H]-epibatidine from recombinant human alpha3beta4 nACHR stably expressed in HEK cells measured after 90 mins by microbeta scintillation counting method. It counts as cell-based.
Data set [7] concerns the target Sodium-dependent serotonin transporter (Homo sapiens, UniProt P31645). The data set is described as follows: Displacement of [3H]-citalopram from recombinant human SERT stably expressed in HEK cells measured after 90 mins by microbeta scintillation counting method. In kind it is cell-based.
The target of data set [8] is T1, 5-hydroxytryptamine receptor 7. The data set is described as follows: Displacement of [3H]-LSD from recombinant human 5HT7A receptor stably expressed in HEK cell membranes measured after 90 mins by microbeta scintillation counting method.
In data set [9] the target is Histamine H3 receptor (Homo sapiens, UniProt Q9Y5N1). The experiment in a line: Displacement of [3H]-alpha-methylhistamine from human histamine H3 receptor stably expressed in HEK Flp-In cells at 10 uM after 90 mins by microbeta scintillation counting method relative to control. It counts as cell-based. Summed up: as §1
Data set [10] addresses Muscarinic acetylcholine receptor M3 (Homo sapiens, UniProt P20309). The data set is described as follows: Displacement of [3H]-QNB/[3H]-NMS from human muscarinic M3 receptor expressed in stable CHO cells at 10 uM after 90 mins by microbeta scintillation counting method relative to control. In kind it is cell-based. A digest of the protocol:
as §1

Data set [11] deals with Sodium-dependent noradrenaline transporter (Homo sapiens, UniProt P23975). The data set is described as follows: Displacement of [3H]-nisoxetine from recombinant human NET stably expressed in HEK cells at 10 uM measured after 90 mins by microbeta scintillation counting method relative to control. It counts as cell-based. A digest of the protocol:
as §1

Data set [12] has as its target D2 dopamine receptor (Homo sapiens, UniProt P14416). The data set is described as follows: Displacement of [3H]N-methylspiperone from recombinant human D2 receptor stably expressed in fibroblast measured after 90 mins by microbeta scintillation counting method.
Data set [13] concerns the target D(4) dopamine receptor (Homo sapiens, UniProt P21917). The experiment in a line: Displacement of [3H]N-methylspiperone from recombinant human D4 receptor stably expressed in HEK cell membranes measured after 90 mins by microbeta scintillation counting method.

Bounds are passed on as bounds.

T1 sequence (P34969 whole entry): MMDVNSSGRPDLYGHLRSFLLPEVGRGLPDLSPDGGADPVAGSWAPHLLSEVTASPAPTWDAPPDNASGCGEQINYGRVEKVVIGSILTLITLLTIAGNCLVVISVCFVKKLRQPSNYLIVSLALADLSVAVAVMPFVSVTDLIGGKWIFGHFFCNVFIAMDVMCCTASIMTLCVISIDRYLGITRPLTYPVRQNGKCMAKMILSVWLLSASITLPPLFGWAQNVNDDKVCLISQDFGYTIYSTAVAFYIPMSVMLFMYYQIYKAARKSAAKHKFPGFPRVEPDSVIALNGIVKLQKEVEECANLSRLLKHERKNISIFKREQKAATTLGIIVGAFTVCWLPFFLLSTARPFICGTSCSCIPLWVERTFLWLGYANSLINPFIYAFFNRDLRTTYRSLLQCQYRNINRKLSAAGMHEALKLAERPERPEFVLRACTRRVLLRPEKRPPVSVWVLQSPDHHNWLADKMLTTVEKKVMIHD
5-hydroxytryptamine receptor 1B, sequence (P28222 whole entry): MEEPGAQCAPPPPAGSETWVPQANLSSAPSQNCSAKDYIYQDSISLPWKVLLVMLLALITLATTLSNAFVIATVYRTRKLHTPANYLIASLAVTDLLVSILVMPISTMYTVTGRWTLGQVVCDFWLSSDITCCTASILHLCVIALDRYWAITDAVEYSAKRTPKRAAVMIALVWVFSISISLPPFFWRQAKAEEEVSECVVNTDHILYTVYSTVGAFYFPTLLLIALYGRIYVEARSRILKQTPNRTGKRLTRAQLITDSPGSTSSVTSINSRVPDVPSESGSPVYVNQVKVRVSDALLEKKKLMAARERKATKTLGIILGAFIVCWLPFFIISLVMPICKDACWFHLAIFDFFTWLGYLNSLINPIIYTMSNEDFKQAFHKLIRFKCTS
Neuronal acetylcholine receptor; alpha3/beta4, sequence (P30926 whole entry): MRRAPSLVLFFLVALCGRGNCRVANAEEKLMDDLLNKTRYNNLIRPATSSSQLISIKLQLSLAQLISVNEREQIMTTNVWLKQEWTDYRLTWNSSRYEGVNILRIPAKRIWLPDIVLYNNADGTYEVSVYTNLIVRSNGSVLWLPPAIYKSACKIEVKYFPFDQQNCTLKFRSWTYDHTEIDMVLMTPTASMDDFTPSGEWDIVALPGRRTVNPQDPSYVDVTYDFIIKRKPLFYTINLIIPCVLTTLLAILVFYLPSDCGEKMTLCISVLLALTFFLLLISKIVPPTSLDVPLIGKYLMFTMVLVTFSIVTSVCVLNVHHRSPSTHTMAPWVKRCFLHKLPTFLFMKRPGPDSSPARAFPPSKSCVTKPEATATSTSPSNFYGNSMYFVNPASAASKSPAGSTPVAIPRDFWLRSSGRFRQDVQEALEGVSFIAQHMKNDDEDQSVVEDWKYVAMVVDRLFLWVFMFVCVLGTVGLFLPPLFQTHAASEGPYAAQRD
Neuronal acetylcholine receptor; alpha3/beta4, sequence (P32297 whole entry): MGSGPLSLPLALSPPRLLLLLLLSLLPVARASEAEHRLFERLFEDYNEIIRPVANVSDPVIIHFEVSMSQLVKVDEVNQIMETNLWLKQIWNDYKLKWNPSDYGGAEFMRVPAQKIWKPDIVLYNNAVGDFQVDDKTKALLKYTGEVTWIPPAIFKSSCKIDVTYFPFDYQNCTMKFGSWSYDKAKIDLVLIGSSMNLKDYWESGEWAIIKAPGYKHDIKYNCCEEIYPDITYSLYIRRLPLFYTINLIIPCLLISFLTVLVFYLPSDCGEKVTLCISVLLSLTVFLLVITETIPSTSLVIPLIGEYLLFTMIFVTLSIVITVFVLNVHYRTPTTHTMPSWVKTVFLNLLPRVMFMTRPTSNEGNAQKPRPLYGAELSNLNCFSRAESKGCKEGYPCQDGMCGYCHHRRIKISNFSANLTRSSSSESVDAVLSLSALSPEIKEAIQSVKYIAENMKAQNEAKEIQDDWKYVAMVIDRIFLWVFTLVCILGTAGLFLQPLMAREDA
Histamine H3 receptor, sequence (Q9Y5N1 whole entry): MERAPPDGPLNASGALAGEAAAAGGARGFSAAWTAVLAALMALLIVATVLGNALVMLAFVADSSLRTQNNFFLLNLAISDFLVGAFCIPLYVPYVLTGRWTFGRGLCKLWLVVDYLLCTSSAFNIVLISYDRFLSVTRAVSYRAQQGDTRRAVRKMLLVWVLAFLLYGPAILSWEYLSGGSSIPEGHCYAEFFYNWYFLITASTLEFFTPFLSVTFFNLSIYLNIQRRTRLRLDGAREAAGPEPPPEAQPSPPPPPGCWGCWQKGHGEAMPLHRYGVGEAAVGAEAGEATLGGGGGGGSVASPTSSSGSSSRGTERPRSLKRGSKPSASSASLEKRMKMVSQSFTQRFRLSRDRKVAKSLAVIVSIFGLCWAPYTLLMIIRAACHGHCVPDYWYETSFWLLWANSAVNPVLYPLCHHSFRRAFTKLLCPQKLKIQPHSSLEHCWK
Alpha-2B adrenergic receptor, sequence (P18089 whole entry): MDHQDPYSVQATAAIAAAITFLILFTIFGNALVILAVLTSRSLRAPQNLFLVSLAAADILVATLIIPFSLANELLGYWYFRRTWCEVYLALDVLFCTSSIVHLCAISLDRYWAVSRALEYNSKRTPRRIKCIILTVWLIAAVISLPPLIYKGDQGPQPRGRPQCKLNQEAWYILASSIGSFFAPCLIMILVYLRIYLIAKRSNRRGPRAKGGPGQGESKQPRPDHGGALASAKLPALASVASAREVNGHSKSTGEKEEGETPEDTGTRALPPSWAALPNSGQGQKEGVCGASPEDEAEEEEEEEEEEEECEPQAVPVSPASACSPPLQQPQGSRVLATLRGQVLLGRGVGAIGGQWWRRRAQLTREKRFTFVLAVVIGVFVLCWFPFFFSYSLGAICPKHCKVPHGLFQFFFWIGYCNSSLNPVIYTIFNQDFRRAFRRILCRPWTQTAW
Sodium-dependent noradrenaline transporter, sequence (P23975 whole entry): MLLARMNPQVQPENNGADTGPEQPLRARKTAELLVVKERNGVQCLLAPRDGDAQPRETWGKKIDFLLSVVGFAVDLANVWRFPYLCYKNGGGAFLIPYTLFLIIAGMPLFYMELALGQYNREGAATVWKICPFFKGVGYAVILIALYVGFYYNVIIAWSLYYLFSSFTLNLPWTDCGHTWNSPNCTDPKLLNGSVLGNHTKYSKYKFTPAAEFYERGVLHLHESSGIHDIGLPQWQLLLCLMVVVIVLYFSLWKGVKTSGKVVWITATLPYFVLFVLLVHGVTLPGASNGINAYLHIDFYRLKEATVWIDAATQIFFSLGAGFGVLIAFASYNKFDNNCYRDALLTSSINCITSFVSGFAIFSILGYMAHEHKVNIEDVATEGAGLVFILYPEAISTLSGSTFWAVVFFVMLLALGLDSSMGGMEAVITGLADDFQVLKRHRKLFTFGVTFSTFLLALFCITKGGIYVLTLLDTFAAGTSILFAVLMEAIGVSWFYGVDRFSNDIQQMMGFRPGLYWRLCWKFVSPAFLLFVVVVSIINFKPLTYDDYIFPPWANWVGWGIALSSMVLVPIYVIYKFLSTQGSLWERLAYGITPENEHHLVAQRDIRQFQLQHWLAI
Sodium-dependent serotonin transporter, sequence (P31645 whole entry): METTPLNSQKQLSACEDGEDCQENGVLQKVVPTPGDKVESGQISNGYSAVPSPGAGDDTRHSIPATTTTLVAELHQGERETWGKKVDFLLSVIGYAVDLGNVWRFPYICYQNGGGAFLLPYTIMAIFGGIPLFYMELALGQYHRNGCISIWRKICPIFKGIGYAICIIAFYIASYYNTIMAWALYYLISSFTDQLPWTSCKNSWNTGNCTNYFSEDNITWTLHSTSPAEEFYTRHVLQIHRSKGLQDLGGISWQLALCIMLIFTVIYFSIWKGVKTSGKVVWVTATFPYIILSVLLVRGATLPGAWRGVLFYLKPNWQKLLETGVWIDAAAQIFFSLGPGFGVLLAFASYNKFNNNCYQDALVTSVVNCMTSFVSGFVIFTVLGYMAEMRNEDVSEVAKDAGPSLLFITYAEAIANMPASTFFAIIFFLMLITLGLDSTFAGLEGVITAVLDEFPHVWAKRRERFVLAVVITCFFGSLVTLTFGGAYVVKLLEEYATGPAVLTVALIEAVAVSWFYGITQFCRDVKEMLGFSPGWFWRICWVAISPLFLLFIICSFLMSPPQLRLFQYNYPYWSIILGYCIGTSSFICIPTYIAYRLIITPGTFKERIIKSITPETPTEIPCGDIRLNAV
Muscarinic acetylcholine receptor M3, sequence (P20309 whole entry, looked up): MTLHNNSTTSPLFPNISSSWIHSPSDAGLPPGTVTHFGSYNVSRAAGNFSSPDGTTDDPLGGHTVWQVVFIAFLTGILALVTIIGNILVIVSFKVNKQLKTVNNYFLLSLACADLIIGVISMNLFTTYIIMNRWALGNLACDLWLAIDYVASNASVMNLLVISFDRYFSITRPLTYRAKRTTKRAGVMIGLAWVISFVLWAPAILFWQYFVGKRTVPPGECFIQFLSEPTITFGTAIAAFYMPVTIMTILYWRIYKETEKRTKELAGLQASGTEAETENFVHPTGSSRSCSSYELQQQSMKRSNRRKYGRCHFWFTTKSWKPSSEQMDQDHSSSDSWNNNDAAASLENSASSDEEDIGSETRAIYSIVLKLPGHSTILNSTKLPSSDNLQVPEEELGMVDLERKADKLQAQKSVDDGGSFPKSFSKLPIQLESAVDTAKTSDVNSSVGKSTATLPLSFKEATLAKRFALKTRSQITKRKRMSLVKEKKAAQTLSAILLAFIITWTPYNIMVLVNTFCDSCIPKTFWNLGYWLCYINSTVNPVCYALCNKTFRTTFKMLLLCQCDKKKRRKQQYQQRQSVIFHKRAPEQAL

As to `COc1ccccc1N1CCC2(CCN(CCCSc3nnc(-c4ccccc4)n3C)CC2)CC1`, the inhibition in data set [1], in [2], in data set [3] and in data set [4] was less than 50% each time. The inhibition at […], 10 µM in [5] is less than 50%. Besides, the Ki in data set [6] was determined as 8520 nM; in data set [7], 295 nM.

Take `COc1ccccc1N1CCN(CCCSc2nnc(-c3ccccc3)n2C)CC1`: the Ki in data set [8] amounted to 128 nM; in data set [12], 577 nM; in [13] it was 721 nM. In addition, the inhibition in data set [9], in [10] and in data set [11] was less than 50% in each case.

A word on the inhibition: it is the percentage by which the read-out fell short of the control. For orientation: Ki means a measure of affinity in units of concentration, obtained from inhibition or displacement.
